# Organism: Ovis aries
# Test: Selectivity ratio of IC50 for ovine COX2 to ovine COX1
# Details: not given
# Outline: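 Ovine COX-1 and COX-2 inhibition measured with a commercial COX inhibitor screening kit following the Gierse et al. method. Selectivity expressed as the ratio IC50(COX-2)/IC50(COX-1).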
row,Ratio IC50,SMILES
1,0.4,N#Cc1c(Nc2ccc(O)cc2)nc(SCC(=O)Nn2c(COc3ccc(Cl)cc3Cl)nc3ccccc3c2=O)nc1-c1ccc(Cl)cc1
2,0.62,Cn1c(SCC(=O)Nn2c(COc3ccc(Cl)cc3Cl)nc3ccccc3c2=O)nc(-c2ccc(O)cc2)c(C#N)c1=O
3,0.44,N#Cc1c(Nc2ccccc2)nc(SCC(=O)Nn2c(COc3ccc(Cl)cc3Cl)nc3ccccc3c2=O)nc1-c1ccc(O)cc1
4,0.02,Cc1ccc(-c2cc(C(F)(F)F)nn2-c2ccc(S(N)(=O)=O)cc2)cc1 [CELECOXIB]
5,20.6,N#Cc1c(-c2ccccc2)nc(SCC(=O)Nn2c(COc3ccc(Cl)cc3Cl)nc3ccccc3c2=O)[nH]c1=O
6,7.3,N#Cc1c(Nc2ccc(O)cc2)nc(SCC(=O)Nn2c(COc3ccc(Cl)cc3Cl)nc3ccccc3c2=O)nc1-c1ccc(O)cc1

# Tested on: Rattus norvegicus
# Test: Antiinflammatory activity in albino rat assessed as inhibition of carrageenan-induced paw edema at 100 mg/kg, po administered 1 hr prior to carrageenan-challenge measured after 3 hrs
# Assay type: functional
# Details: not given
# Outline: (§1)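 Adult albino rats of both sexes (120–150 g), pre-hydrated with 3 ml water by gavage, five per group. Test agents suspended in distilled water with a few drops of Tween 80, given orally 1 h before sub-plantar injection of 50 µl 1% carrageenan into the right hind paw. Dial-gauge paw thickness taken at 0.5, 1, 2 and 3 h, with the left paw as reference. % inhibition = (Wc−Wt)/Wc × 100 against saline/Tween 80 controls.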
row,SMILES,inhibition in vivo at 100 mg/kg
1,N#Cc1c(Nc2ccc(O)cc2)nc(SCC(=O)Nn2c(COc3ccc(Cl)cc3Cl)nc3ccccc3c2=O)nc1-c1ccc(Cl)cc1,91.2%
2,Cn1c(SCC(=O)Nn2c(COc3ccc(Cl)cc3Cl)nc3ccccc3c2=O)nc(-c2ccc(O)cc2)c(C#N)c1=O,86%
3,N#Cc1c(Nc2ccccc2)nc(SCC(=O)Nn2c(COc3ccc(Cl)cc3Cl)nc3ccccc3c2=O)nc1-c1ccc(O)cc1,91.2%
4,N#Cc1c(-c2ccccc2)nc(SCC(=O)Nn2c(COc3ccc(Cl)cc3Cl)nc3ccccc3c2=O)[nH]c1=O,86%
5,N#Cc1c(Nc2ccc(O)cc2)nc(SCC(=O)Nn2c(COc3ccc(Cl)cc3Cl)nc3ccccc3c2=O)nc1-c1ccc(O)cc1,86.8%

# Tested on: Rattus norvegicus
# Test: Antiinflammatory activity in po dosed albino rat assessed as inhibition of carrageenan-induced paw edema administered 1 hr prior to carrageenan-challenge measured after 3 hrs
# Assay type: functional, organism-based
# Details: not given
# Outline: (§2)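 Carrageenan rat paw oedema (albino rats of both sexes, 120–150 g), oral dosing in Tween 80 suspension 1 h before 50 µl 1% carrageenan sub-plantar injection. Inhibition read at 3 h over a three-dose series (50, 100, 200 mg/kg for test agents; 20, 50, 100 mg/kg for diclofenac sodium). IC50 given in mg/kg and µmol/kg.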
row,IC50,SMILES
1,83.36 mg/kg,N#Cc1c(Nc2ccc(O)cc2)nc(SCC(=O)Nn2c(COc3ccc(Cl)cc3Cl)nc3ccccc3c2=O)nc1-c1ccc(Cl)cc1
2,82.89 mg/kg,Cn1c(SCC(=O)Nn2c(COc3ccc(Cl)cc3Cl)nc3ccccc3c2=O)nc(-c2ccc(O)cc2)c(C#N)c1=O
3,81.31 mg/kg,N#Cc1c(Nc2ccccc2)nc(SCC(=O)Nn2c(COc3ccc(Cl)cc3Cl)nc3ccccc3c2=O)nc1-c1ccc(O)cc1
4,86.74 mg/kg,N#Cc1c(-c2ccccc2)nc(SCC(=O)Nn2c(COc3ccc(Cl)cc3Cl)nc3ccccc3c2=O)[nH]c1=O
5,88.27 mg/kg,N#Cc1c(Nc2ccc(O)cc2)nc(SCC(=O)Nn2c(COc3ccc(Cl)cc3Cl)nc3ccccc3c2=O)nc1-c1ccc(O)cc1

# Tested on: Rattus norvegicus
# Test: Antiinflammatory activity in albino rat assessed as inhibition of carrageenan-induced paw edema at 200 mg/kg, po administered 1 hr prior to carrageenan-challenge measured after 3 hrs
# Assay type: functional
# Details: not given
# Outline: as §2
row,SMILES,inhibition in vivo at 200 mg/kg
1,N#Cc1c(Nc2ccc(O)cc2)nc(SCC(=O)Nn2c(COc3ccc(Cl)cc3Cl)nc3ccccc3c2=O)nc1-c1ccc(Cl)cc1,96.5%
2,Cn1c(SCC(=O)Nn2c(COc3ccc(Cl)cc3Cl)nc3ccccc3c2=O)nc(-c2ccc(O)cc2)c(C#N)c1=O,97.8%
3,N#Cc1c(Nc2ccccc2)nc(SCC(=O)Nn2c(COc3ccc(Cl)cc3Cl)nc3ccccc3c2=O)nc1-c1ccc(O)cc1,96.5%
4,N#Cc1c(-c2ccccc2)nc(SCC(=O)Nn2c(COc3ccc(Cl)cc3Cl)nc3ccccc3c2=O)[nH]c1=O,91.2%
5,N#Cc1c(Nc2ccc(O)cc2)nc(SCC(=O)Nn2c(COc3ccc(Cl)cc3Cl)nc3ccccc3c2=O)nc1-c1ccc(O)cc1,91.2%

# Tested on: Rattus norvegicus
# Test: Antiinflammatory activity in albino rat assessed as inhibition of carrageenan-induced paw edema at 50 mg/kg, po administered 1 hr prior to carrageenan-challenge measured after 3 hrs
# Assay type: functional
# Details: not given
# Outline: as §1
row,SMILES,inhibition in vivo at 50 mg/kg
1,N#Cc1c(Nc2ccc(O)cc2)nc(SCC(=O)Nn2c(COc3ccc(Cl)cc3Cl)nc3ccccc3c2=O)nc1-c1ccc(Cl)cc1,61.4%
2,Cn1c(SCC(=O)Nn2c(COc3ccc(Cl)cc3Cl)nc3ccccc3c2=O)nc(-c2ccc(O)cc2)c(C#N)c1=O,70.4%
3,N#Cc1c(Nc2ccccc2)nc(SCC(=O)Nn2c(COc3ccc(Cl)cc3Cl)nc3ccccc3c2=O)nc1-c1ccc(O)cc1,77.2%
4,N#Cc1c(-c2ccccc2)nc(SCC(=O)Nn2c(COc3ccc(Cl)cc3Cl)nc3ccccc3c2=O)[nH]c1=O,68.4%
5,N#Cc1c(Nc2ccc(O)cc2)nc(SCC(=O)Nn2c(COc3ccc(Cl)cc3Cl)nc3ccccc3c2=O)nc1-c1ccc(O)cc1,56.1%

# Tested on: Rattus norvegicus
# Test: Antiinflammatory activity in albino rat assessed as inhibition of carrageenan-induced paw edema at 100 mg/kg, po administered 1 hr prior to carrageenan-challenge measured after 1 hr
# Assay type: functional
# Details: not given
# Outline: as §1
row,SMILES,inhibition in vivo at 100 mg/kg
1,N#Cc1c(Nc2ccc(O)cc2)nc(SCC(=O)Nn2c(COc3ccc(Cl)cc3Cl)nc3ccccc3c2=O)nc1-c1ccc(Cl)cc1,90.9%
2,Cn1c(SCC(=O)Nn2c(COc3ccc(Cl)cc3Cl)nc3ccccc3c2=O)nc(-c2ccc(O)cc2)c(C#N)c1=O,80%
3,N#Cc1c(Nc2ccccc2)nc(SCC(=O)Nn2c(COc3ccc(Cl)cc3Cl)nc3ccccc3c2=O)nc1-c1ccc(O)cc1,90.9%
4,N#Cc1c(-c2ccccc2)nc(SCC(=O)Nn2c(COc3ccc(Cl)cc3Cl)nc3ccccc3c2=O)[nH]c1=O,81.8%
5,N#Cc1c(Nc2ccc(O)cc2)nc(SCC(=O)Nn2c(COc3ccc(Cl)cc3Cl)nc3ccccc3c2=O)nc1-c1ccc(O)cc1,86.4%

# Tested on: Rattus norvegicus
# Test: Ulcerogenic activity in fasted albino rat assessed as ulcer index at 50 mg/kg po administered qd for 3 days measured on day 4
# Assay type: toxicity, organism-based
# Parameters: dose 50 mg/kg, route oral
# Details: in vivo, 72 h
# Outline: (§3)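 Albino rats of both sexes (120–150 g), five per group, fasted 20 h, then dosed orally in 1% Tween (test agents 100 mg/kg, celecoxib and diclofenac sodium 50 mg/kg). Feeding cycle: 2 h fast, 2 h feed, 20 h fast, repeated with doses on days 2 and 3. Ulcers scored 0–4. Ulcer index = %incidence/10 + mean ulcer number + mean severity.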
row,SMILES,UI
1,Cc1ccc(-c2cc(C(F)(F)F)nn2-c2ccc(S(N)(=O)=O)cc2)cc1 [CELECOXIB],12.51

# Tested on: Rattus norvegicus
# Test: Antiinflammatory activity in albino rat assessed as inhibition of carrageenan-induced paw edema at 100 mg/kg, po administered 1 hr prior to carrageenan-challenge measured after 0.5 hrs
# Assay type: functional
# Details: not given
# Outline: as §1
row,SMILES,inhibition in vivo at 100 mg/kg
1,N#Cc1c(Nc2ccc(O)cc2)nc(SCC(=O)Nn2c(COc3ccc(Cl)cc3Cl)nc3ccccc3c2=O)nc1-c1ccc(Cl)cc1,71.2%
2,Cn1c(SCC(=O)Nn2c(COc3ccc(Cl)cc3Cl)nc3ccccc3c2=O)nc(-c2ccc(O)cc2)c(C#N)c1=O,76.9%
3,N#Cc1c(Nc2ccccc2)nc(SCC(=O)Nn2c(COc3ccc(Cl)cc3Cl)nc3ccccc3c2=O)nc1-c1ccc(O)cc1,90.4%
4,N#Cc1c(-c2ccccc2)nc(SCC(=O)Nn2c(COc3ccc(Cl)cc3Cl)nc3ccccc3c2=O)[nH]c1=O,80.8%
5,N#Cc1c(Nc2ccc(O)cc2)nc(SCC(=O)Nn2c(COc3ccc(Cl)cc3Cl)nc3ccccc3c2=O)nc1-c1ccc(O)cc1,80.8%

# Tested on: Rattus norvegicus
# Test: Antiinflammatory activity in albino rat assessed as inhibition of carrageenan-induced paw edema at 100 mg/kg, po administered 1 hr prior to carrageenan-challenge measured after 2 hrs
# Assay type: functional
# Details: not given
# Outline: as §1
row,SMILES,inhibition in vivo at 100 mg/kg
1,N#Cc1c(Nc2ccc(O)cc2)nc(SCC(=O)Nn2c(COc3ccc(Cl)cc3Cl)nc3ccccc3c2=O)nc1-c1ccc(Cl)cc1,91.2%
2,Cn1c(SCC(=O)Nn2c(COc3ccc(Cl)cc3Cl)nc3ccccc3c2=O)nc(-c2ccc(O)cc2)c(C#N)c1=O,86%
3,N#Cc1c(Nc2ccccc2)nc(SCC(=O)Nn2c(COc3ccc(Cl)cc3Cl)nc3ccccc3c2=O)nc1-c1ccc(O)cc1,91.2%
4,N#Cc1c(-c2ccccc2)nc(SCC(=O)Nn2c(COc3ccc(Cl)cc3Cl)nc3ccccc3c2=O)[nH]c1=O,86%
5,N#Cc1c(Nc2ccc(O)cc2)nc(SCC(=O)Nn2c(COc3ccc(Cl)cc3Cl)nc3ccccc3c2=O)nc1-c1ccc(O)cc1,86.8%

# Tested on: Rattus norvegicus
# Test: Antiinflammatory activity in po dosed albino rat assessed as inhibition of carrageenan-induced paw edema administered 1 hr prior to carrageenan-challenge relative to diclophenac
# Assay type: functional
# Details: not given
row,SMILES,inhibition (INH)
1,N#Cc1c(Nc2ccc(O)cc2)nc(SCC(=O)Nn2c(COc3ccc(Cl)cc3Cl)nc3ccccc3c2=O)nc1-c1ccc(Cl)cc1,>90%
2,Cn1c(SCC(=O)Nn2c(COc3ccc(Cl)cc3Cl)nc3ccccc3c2=O)nc(-c2ccc(O)cc2)c(C#N)c1=O,>90%
3,N#Cc1c(Nc2ccccc2)nc(SCC(=O)Nn2c(COc3ccc(Cl)cc3Cl)nc3ccccc3c2=O)nc1-c1ccc(O)cc1,>90%
4,N#Cc1c(-c2ccccc2)nc(SCC(=O)Nn2c(COc3ccc(Cl)cc3Cl)nc3ccccc3c2=O)[nH]c1=O,>90%
5,N#Cc1c(Nc2ccc(O)cc2)nc(SCC(=O)Nn2c(COc3ccc(Cl)cc3Cl)nc3ccccc3c2=O)nc1-c1ccc(O)cc1,>90%

# Tested on: Rattus norvegicus
# Test: Ulcerogenic activity in fasted albino rat assessed as ulcer index at 100 mg/kg po administered qd for 3 days measured on day 4
# Assay type: toxicity, organism-based
# Parameters: dose 100 mg/kg, route oral
# Details: in vivo, 72 h
# Outline: as §3
row,SMILES,UI
1,N#Cc1c(Nc2ccc(O)cc2)nc(SCC(=O)Nn2c(COc3ccc(Cl)cc3Cl)nc3ccccc3c2=O)nc1-c1ccc(Cl)cc1,14.43
2,Cn1c(SCC(=O)Nn2c(COc3ccc(Cl)cc3Cl)nc3ccccc3c2=O)nc(-c2ccc(O)cc2)c(C#N)c1=O,11.22
3,N#Cc1c(Nc2ccccc2)nc(SCC(=O)Nn2c(COc3ccc(Cl)cc3Cl)nc3ccccc3c2=O)nc1-c1ccc(O)cc1,11.38
4,N#Cc1c(-c2ccccc2)nc(SCC(=O)Nn2c(COc3ccc(Cl)cc3Cl)nc3ccccc3c2=O)[nH]c1=O,14.4
5,N#Cc1c(Nc2ccc(O)cc2)nc(SCC(=O)Nn2c(COc3ccc(Cl)cc3Cl)nc3ccccc3c2=O)nc1-c1ccc(O)cc1,14.22
